Rows were chosen to be rich in hits. Some 2.3% of all compounds tested hit in one or more screens of this group.
Tn7 DDE FP: inhibitors of Tn7 peptide binding to fibrin DD(E), primary screen, biochemical, fluorescence polarization, human fibrin, Tn7 probe | inhibition, % at 8.3 µM | actives 0.13% (n = 370,000) | FP displacement of FITC-Tn7 peptide from fibrin DD(E); 0% = median of compound wells per plate | Fibrinogen beta chain (Homo sapiens), P02675;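 active = inhibition above the mean of compounds falling within the control limits plus 3 SD of them, cut at about 14% in these data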;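 also: 0% = plate median of compound wells and 100% = 10 µM Aha-Tn7 peptide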
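Measure: % inhibition scaled between sample-field median and high-control FP; Test system: human fibrin DD(E); Quantity: 2 µM final DD(E) protein; Doses: one dose, 8.3 µM nominal; Schedule: compound with protein 10 min, then 3 h after probe, room temperature; Detection: fluorescence polarization; Medium: Tris buffer with calcium and detergent, pH 7.8.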
ADAM10 inh: human ADAM10 inhibitors, primary screen, biochemical, QFRET, HTS; Disintegrin and metalloproteinase domain-containing protein 10 (Homo sapiens), O14672; recombinant ADAM10, EDANS/DABCYL FRET peptide cleavage, 3 h; inhibition, % at 7 µM; actives 0.62% (n = 370,000); AID 720582, 2013;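 active = inhibition above a per-campaign cutoff equal to the mean of compounds falling between control-based bounds plus 3 SD, cut at about 20% in these data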;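 also: 0% = DMSO wells while the 100% control is not disclosed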
ADAM17 inh: ADAM17 inhibitors, primary screen, biochemical, QFRET | inhibition, % at 6.95 µM | recombinant ADAM17, EDANS/DABCYL FRET peptide cleavage | Disintegrin and metalloproteinase domain-containing protein 17 (Homo sapiens), P78536 | actives 0.83% (n = 370,000) | AID 720648, 2013;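 active = inhibition above the mean of compounds lying between control limits plus 3 SD, set per campaign, cut at about 8.5% in these data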;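 also: 0% = DMSO-only wells as the low control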
Tn6 DDE FP: inhibitors of Tn6 peptide binding to fibrin DD(E), primary screen, biochemical, fluorescence polarization, human fibrin, Tn6 probe; actives 0.21% (n = 370,000); Fibrin DD(E) TRITC-Tn6 fluorescence polarization displacement; Fibrinogen beta chain (Homo sapiens), P02675; inhibition, % at 8.3 µM;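 active = inhibition above a per-campaign cutoff: mean of compounds within control limits plus 3 SD, cut at about 15% in these data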;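 also: 0% = median of all compound wells on the plate and 100% = blocking peptide control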
PLC-gamma1 inh: PLC-gamma1 enzyme inhibitors, primary screen, biochemical, fluorescence, purified enzyme | 1-phosphatidylinositol 4,5-bisphosphate phosphodiesterase gamma-1 (Homo sapiens), P19174 | fluorogenic substrate | inhibition, % at 12.2 µM | actives 0.84% (n = 370,000) | AID 720700, 2013; in the data active = inhibition above about 9.5%
PLC-beta3 inh: human PLC-beta3 inhibitors, primary screen, biochemical, fluorescence; actives 0.18% (n = 370,000); inhibition, % at 12.2 µM; Purified PLC-beta3, fluorogenic substrate;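 also: 0% = median of compound wells on plate and 100% = full blocker control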
PLCgamma1 ctr: PLC-gamma1 enzyme inhibitors, counter-screen for PLC-beta3 inhibitor project, biochemical, fluorescence; shares compounds with PLC-gamma1 inh; purified PLC-gamma1, fluorogenic substrate; inhibition, % at 12.3 µM; actives 3.1% (n = 3,300); in the data active = inhibition above about 9.5%
PLCbeta3 conf: PLC-beta3 inhibitor confirmation, biochemical, fluorescence, purified enzyme. fluorogenic substrate fluorescence. shares compounds with PLC-gamma1 inh. inhibition, % at 12.3 µM. actives 1% (n = 3,300). AID 743261, 2014
An asterisk follows results filed as active; i = inactive; nt = not tested or not shown. Rule as the data show it, unless noted: active = inhibition above about 11%; inactive = the rest.

SMILES	Tn7 DDE FP	ADAM10 inh	ADAM17 inh	Tn6 DDE FP	PLC-gamma1 inh	PLC-beta3 inh	PLCgamma1 ctr	PLCbeta3 conf
CC(C)CNC(=O)c1cc([N+](=O)[O-])ccc1N1CCOCC1	4	3	3	3	11*	5	-9	-5
O=Cc1c(-c2ccc(F)cc2)nc2ccccn12	-2	2	0	-5	11*	1	-6	0
COc1ccc([C@H]2OC(=O)C[C@@H]2C(=O)N2CCN(c3ccccc3F)CC2)cc1OC	1	-7	-4	-1	-2	2	nt	nt
Fc1cccc(CNC2CCC23CCC(c2ccccc2)CC3)c1 (centres undefined)	5	1	1	2	-2	0	nt	nt
Cc1nc2c3cc(F)ccc3n(CCN3CCCCC3)c2s1	3	-6	-3	-9	9.7*	-10	-6	0
COc1ccc(CNc2nc(SCC(=O)NCc3ccco3)nc3ccccc23)cc1	-5	-13	-4	-4	0	-5	nt	nt
Cc1ccc(NC=C(S(=O)(=O)c2ccccc2)S(=O)(=O)c2ccccc2)c(C)c1	-3	9	8	-1	13*	3	0	0
COC(=O)c1ccc(N2C(=O)C3CC=CC(C)C3C2=O)cc1 (centres undefined)	-7	5	3	-2	10*	4	-4	-2
COc1ccc([C@@H]2[C@@H]3C(=O)N(C(C)(C)C)C(=O)[C@@H]3[C@]3(Cc4ccccc4)C(=O)N(c4ccc(C(F)(F)F)cc4)C(=O)N23)cc1	-7	8	0	0	0	1	nt	nt
Cc1nc(C(F)(F)F)ccc1C(=O)N1CCC1(C)C(=O)NS(=O)(=O)c1ccc2c(c1)CCO2 (centres undefined)	1	1	5	-5	10*	2	4	2
CCOC(=O)C1CCN(Cc2ccc(OC)c(OCc3ccccc3)c2)CC1	5	-4	-3	-3	2	-5	nt	nt
CC(/C=C/c1cccc([N+](=O)[O-])c1)=N\NC(=O)c1ccncc1	4	-17	-4	-1	13*	1	3	4
COc1ccc(NC(=O)CN(C)C(=O)c2ccc(COc3ccccc3)cc2)cc1	-3	-10	-4	-3	2	-7	nt	nt
Cc1ccc2nc(-c3ccc(NC(=O)CSc4nnc(-c5cc(C)[nH]n5)n4N)cc3)sc2c1	-3	-297	-75	-11	-60	-71	nt	nt
Cc1c[nH]c2cccc(-c3ccc(Cl)cc3Cl)c12	-3	4	2	-12	0	0	nt	nt
Cc1cccc(NC(=O)C2CCCN(c3nnc(-n4cccc4)s3)C2)c1C (centres undefined)	5	-12	-4	-1	-1	8	nt	nt
CCOC(=O)c1cnn(-c2ccccc2)c1N	-5	2	0	3	2	1	nt	nt
N#Cc1cccc(NC(=O)O[C@@H]2CC[C@@]34CCCN3C(=O)CCC[C@H]4C2)c1	-6	0	-1	1	-2	3	nt	nt
Cc1nc2sc(C(=O)NCc3ccc4c(c3)OCO4)c(N)c2c(C)c1Cl	3	-41	-12	-2	-140	-205	nt	nt
COC(=O)c1sccc1NC(=O)CN(C)NS(=O)(=O)c1ccc(F)cc1	11	10	7	1	12*	4	-6	0

Bioassay records as filed in PubChem.
